Assay outcomes (PubChem BioAssay)
Casp6 inh – human caspase-6 inhibitors, primary screen, biochemical, VEID-R110 fluorescence, single point, set 2; P55212; 350,000 tested, 0.53% active; AID 686996, 2013; inhibition, % at 12.5 µM; purified caspase-6, Z-VEID-R110 cleavage fluorescence;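 active = mean inhibition across replicates at least about 35%, with every replicate also reaching that limit, limit read from the data; inconclusive = only one of the two criteria met; inactive = neither criterion met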;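 note: 0% = median of neutral control wells and 100% = no fluorescence left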
Target sequence (P55212 24-179 limits assumed): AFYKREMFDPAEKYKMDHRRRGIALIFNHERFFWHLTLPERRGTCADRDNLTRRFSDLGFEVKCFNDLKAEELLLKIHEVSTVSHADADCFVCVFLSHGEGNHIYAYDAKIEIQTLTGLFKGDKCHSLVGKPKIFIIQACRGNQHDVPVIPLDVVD
Target sequence (P55212 194-293 limits assumed): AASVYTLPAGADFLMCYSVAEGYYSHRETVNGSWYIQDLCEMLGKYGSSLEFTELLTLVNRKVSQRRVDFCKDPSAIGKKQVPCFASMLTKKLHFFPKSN
CaV13 FRET inh – Primary screen for inhibitors of IQ motif and Ca2+-dependent inactivation inhibitor domain binding in CACNA1D, Förster resonance energy transfer in living cells, …. HEK cells, CFP/YFP FRET ICDI-IQ, plate reader, 10 min; percent FRET-ratio fall versus neutral wells. inhibition, % at 12.3 µM. 340,000 tested, 0.098% active;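 active = mean replicate inhibition of at least 30% and at least 1% of replicates passing that level; inconclusive = only one of the two criteria is met; inactive = neither criterion is met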;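 note: 0% = median of the neutral control wells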
FN deposition inh – inhibitors of fibronectin matrix deposition, primary screen, AH1F cells, Alexa488-fibronectin fluorescence, plate reader; AH1F fibroblasts, overnight; inhibition, % at 12.6 µM; AID 743247, 2014; 350,000 tested, 0.086% active;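 active = mean inhibition across replicates of 30% or more, regardless of how many single replicates reach that level; inconclusive = mean under 30% yet at least half of replicates reach 30%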;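 note: positive control wells lacked labelled fibronectin entirely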
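Assay system: AH1F fibroblasts / Quantity: 10000 cells per well / Medium: DMEM plus 2% serum, read in PBS / Reagent: labelled fibronectin 24 nM / Dosing: single dose, pinned / Times: 1 h cell attachment, overnight exposure to compound and label / Signal: fluorescence, ex 485 nm, em 525 nm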
DENV2 CPE – inhibitors of DENV2 cytopathic effect, primary screen, cell-based, plate reader, single concentration | DENV2-infected cells, cytopathic effect rescue | 350,000 tested, 1.7% active | CPE inhibition, % at 9.99 µM; in the data active = CPE inhibition above about 20%, passing the limit was not always enough; inconclusive = no clear call, values can overlap the other calls; tested in BHK-21 cells;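 note: 0% = median of neutral control wells and 100% = median of positive control wells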
Xi reactivation – activators of inactive X chromosome reactivation, primary screen, imaging, XiGFP fibroblasts, GFP high-content imaging, set 2. XiGFP mouse fibroblasts, % GFP-positive cells imaging, 3 d; cells co-treated with 5-aza-dC sensitizer; scaled so ellipticine positive control = 100%. activation, % at 7.58 µM. 360,000 tested, 0.055% active. AID 743238, 2013;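 active = mean normalized replicate activation at least 10% and every replicate at or above 10%; inconclusive = only one of the two criteria met; inactive = mean below 10% and not all replicates reach 10%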;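 note: 0% = median of on-plate neutral control wells and 100% = ellipticine 6 µM median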
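Material: XiGFP fibroblasts, SV40-immortalized; Buffer or medium: DMEM containing 5-aza-dC; Compound dosing: single point; Times: 3 days compound exposure.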
Numbers without * were called inactive; ? = inconclusive; . = no result given. Sampled rows, rich in hits. Any-hit rate of the full collection: about 2%.

SMILES	Casp6 inh	CaV13 FRET inh	FN deposition inh	DENV2 CPE	Xi reactivation
CCOc1ccc(NS(=O)(=O)c2ccc(C(=O)N3CCCCC3)cc2)cc1	-18	-10	8	-7	0
C[C@H](CO)N1C[C@H](C)[C@H](CN(C)C(=O)c2ccc3c(c2)OCO3)Oc2ncc(C#CCN(C)C)cc2C1=O	-6	.	-5	25*	-1
C[C@H]1CN([C@@H](C)CO)C(=O)c2cccc(NC(=O)Nc3ccc4c(c3)OCO4)c2O[C@H]1CN(C)C(=O)NC1CCCCC1	-1	.	.	-5	0
Cc1cc(Br)ccc1SCC(=O)OCC(=O)NCc1ccco1	48*	-2	2	-5	0
C[C@@H]1CCCCO[C@H](CN(C)C(=O)CCCN(C)C)[C@@H](C)CN([C@H](C)CO)C(=O)c2cc(NC(=O)Cc3ccccc3)ccc2O1	0	.	6	-4	0
Cc1ccc(CN(C)C(=O)COC(=O)CSc2ccc([N+](=O)[O-])cc2)cc1	2	-8	5	17	1
O=C(c1ccc(F)cc1)c1cc2ccc(O)cc2oc1=O	9	1	-7	-5	0
CCNc1nc(NCC)n2c(SCC(=O)Nc3ccc(C)c(C)c3)nnc2n1	37*	-7	4	7	0
COc1cc(/C=N/NC(=O)c2cc(-c3ccco3)nc3ccccc23)cc(OC)c1O	-1	-7	2	31*	0
O=S(=O)(Nc1cccc(-n2cnnn2)c1)c1ccccc1	0	-22	6	6	0
Cc1c(C)c2cc(Cl)c(OCC(=O)NCCCN3CCCC3=O)cc2oc1=O	2	-6	.	44*	0
COCCNC(=O)C[C@H]1CC[C@@H]2[C@H](COC[C@@H](O)CN2C(=O)Nc2ccc3c(c2)OCO3)O1	-1	.	6	-6	0
C[C@H](CO)N1C[C@H](C)[C@H](CN(C)S(C)(=O)=O)Oc2ccc(NS(=O)(=O)c3ccc(F)cc3)cc2CC1=O	-1	.	-5	-1	-1
CNC(=O)C[C@@H]1CC[C@@H]2[C@H](COc3ccc(NC(=O)c4ccc(F)c(F)c4)cc3C(=O)N2C)O1	3	.	15	97*	0
COc1ccc(C2CC(c3ccc(C)o3)=NN2C(C)=O)cc1 (stereo not drawn)	0	-5	-7	34*	0
COCC(=O)N1C[C@@H]2[C@H](c3ccccc31)[C@@H](CO)N2C(=O)Nc1ccccc1Cl	2	.	.	1	0
O=C1CCCCCCC(=O)[C@H](O)C[C@H](c2ccccc2)O1	0	-5	-5	50*	0
COc1ccc(NC(=O)CN2C(=O)S/C(=C/c3cccn3-c3ccc(C(=O)O)cc3)C2=O)cc1	72*	-5	.	2	0
Nc1ccc2nn(-c3ccccc3)nc2c1	2	-11	8	5	0
O=C(C[C@@H]1CC[C@@H]2[C@H](COC[C@@H](O)CN2Cc2cccc(F)c2)O1)NCCc1ccncc1	2	.	-7	?	0
